CAL PDZ FP-1 – inhibitors of human CAL PDZ peptide binding. actives 0.02% (n = 330,000). inhibition, % at 20 µM. purified CAL PDZ, TMR-peptide fluorescence polarization, 1 h;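 active = highest replicate inhibition of at least 40%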;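 also: plate controls were DMSO neutral control wells for no effect and unlabeled competitor peptide control wells for full effect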
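Material: tagged CAL PDZ protein CerCALP, purified; buffer or medium: sodium phosphate/NaCl buffer pH 7.4 with TCEP, IgG, Thesit; also added: fluorescent TMR peptide probe; schedule: 1 h incubation at room temperature before polarization reading; technique: fluorescence polarization from S- and P-plane intensities, G-factor corrected; control set: unlabelled peptide and DMSO controls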
CAL PDZ FP-2 – inhibitors of human CAL PDZ peptide binding | purified CAL PDZ, TMR-peptide fluorescence polarization, 1 h | inhibition, % at 24.9 µM | actives 0.92% (n = 300,000) | AID 602252;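 active = mean inhibition of at least 30% with at least half of replicates also reaching 30%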;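 also: 0% = DMSO neutral control and 100% = excess unlabeled competitor peptide PRC23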
Rtt109 Vps75 – inhibitors of Candida albicans Rtt109/Vps75 histone acetyltransferase | Q5AAJ8 | purified Rtt109/Vps75, ThioGlo CoA-SH fluorescence, 4 h | inhibition, % at 34.9 µM | actives 0.16% (n = 330,000);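 active = inhibition of at least 50% in every replicate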
DYRK1A inh – Dyrk1A (rat) kinase inhibition; AID 504441; inhibition, % at 12.5 µM; Q63470; ADP-Glo luminescence, NFATc1 peptide; actives 0.43% (n = 310,000); in the data active = inhibition above about 50%;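 also: plate controls were vehicle with enzyme for no effect and no enzyme for full effect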
ALR inh – human ALR oxidase inhibition via reduced H2O2 | P55789 | purified ALR, DTT oxidation, H2O2 HRP-luminol luminescence | actives 3.8% (n = 290,000) | inhibition, % (concentration not given with the values) | AID 485317;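 active = mean replicate inhibition above about 79%, with every replicate also reaching it, limit read from the data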
Target sequence (P55789 whole entry, looked up): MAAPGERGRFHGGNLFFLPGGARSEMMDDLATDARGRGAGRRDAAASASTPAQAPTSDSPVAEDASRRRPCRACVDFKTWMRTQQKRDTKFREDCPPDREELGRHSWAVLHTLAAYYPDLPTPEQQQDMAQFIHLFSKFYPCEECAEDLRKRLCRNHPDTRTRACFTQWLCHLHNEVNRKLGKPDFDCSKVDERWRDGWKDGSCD
Numbers without * were called inactive. An excerpt weighted towards active compounds, which were near 4.3% of everything screened.

O=C(OCC(=O)N1CCCCCC1)c1ccc([N+](=O)[O-])cc1Cl was read as CAL PDZ FP-1 0, Rtt109 Vps75 -2, DYRK1A inh 5 and ALR inh -48.
For Cc1cc(C(=O)NN=C2CCCC2)c2ccccc2n1 the results were CAL PDZ FP-1 -3, CAL PDZ FP-2 -4, Rtt109 Vps75 1 and DYRK1A inh 5.
Screening O=C1CSC(c2ccccc2)N1c1cccnc1 (centres undefined) returned CAL PDZ FP-1 0, CAL PDZ FP-2 -2, Rtt109 Vps75 2, DYRK1A inh 0 and ALR inh 93*.
Screening CCN(c1ccc(N=Cc2c(O)n(Cc3ccc(OC)cc3)c(=O)c3ccccc23)cc1)C(C)C returned CAL PDZ FP-1 2, CAL PDZ FP-2 2, Rtt109 Vps75 -2 and DYRK1A inh 1.
Screening CCCCC(O)(c1ccc(CC)cc1)C(CN1CCOCC1)c1ccccc1 (centres undefined) returned CAL PDZ FP-1 1, CAL PDZ FP-2 3, Rtt109 Vps75 26, DYRK1A inh -1 and ALR inh -4.
Screening CN(C)C(=O)c1ccc(NC(=O)CSc2nnc(-c3cccs3)n2N)cc1 returned CAL PDZ FP-1 0, CAL PDZ FP-2 -6, Rtt109 Vps75 2, DYRK1A inh 4 and ALR inh 23.
`CCCC1CCC(c2ccc(/C(N)=N/O)cc2)CC1` (centres undefined) gave CAL PDZ FP-1 1, CAL PDZ FP-2 10, Rtt109 Vps75 1 and ALR inh 94*.
Screening C=CCn1c(SCC(C)=O)nc2scc(-c3ccc(C)o3)c2c1=O returned CAL PDZ FP-1 -13, CAL PDZ FP-2 -3, Rtt109 Vps75 2, DYRK1A inh -1 and ALR inh 96*.
`O=C(Nc1ccc(N2CCCCCC2)cc1)c1ccccc1Cl` gave CAL PDZ FP-1 -3, CAL PDZ FP-2 0, Rtt109 Vps75 14, DYRK1A inh 2 and ALR inh 66.
Cc1cc(C)cc(NC(=O)CSc2nc(=O)n(CCCN3CCOCC3)c3c2CCCC3)c1 was read as CAL PDZ FP-1 -2, Rtt109 Vps75 2, DYRK1A inh 0 and ALR inh 96*.
For Cc1cc(N=Nc2ccccc2C(=O)O)c(C)c(C)c1O the results were CAL PDZ FP-1 0, CAL PDZ FP-2 -2, Rtt109 Vps75 37, DYRK1A inh 35 and ALR inh 81*.
CCOC(=O)C1=C(C)NC(C)=C(C(=O)OC)C1c1ccco1 (centres undefined) was read as CAL PDZ FP-1 -1, CAL PDZ FP-2 36*, Rtt109 Vps75 4, DYRK1A inh 1 and ALR inh 0.
`CCCCS(=O)(=O)N1CCCC(C(=O)Nc2ccc3c(c2)CCC3)C1` (centres undefined) gave CAL PDZ FP-1 1, CAL PDZ FP-2 0, Rtt109 Vps75 -7, DYRK1A inh -6 and ALR inh -6.
Screening COc1ccc(NC(=O)CSc2nc3cccnc3n2C)cc1 returned CAL PDZ FP-1 -3, CAL PDZ FP-2 1, Rtt109 Vps75 4, DYRK1A inh 1 and ALR inh 99*.
CCn1cc(C(=O)NC2CCCCCC2)c2cc(OC)c(OC)cc2c1=O was read as CAL PDZ FP-1 -1, CAL PDZ FP-2 48*, Rtt109 Vps75 3, DYRK1A inh 4 and ALR inh -4.
For CCc1ccc2oc(-c3ccc(NC(C)=O)cc3)nc2c1 the results were CAL PDZ FP-1 8, CAL PDZ FP-2 -2, Rtt109 Vps75 8, DYRK1A inh -5 and ALR inh 96*.
`COCCCNC(=S)N(CCCO)Cc1cc2cc3c(cc2[nH]c1=O)OCO3` gave CAL PDZ FP-1 -1, CAL PDZ FP-2 -4, Rtt109 Vps75 -2 and ALR inh -30.
N#Cc1c(/N=C/c2cccs2)sc2c1CCCCC2 was read as CAL PDZ FP-1 -1, CAL PDZ FP-2 -2, Rtt109 Vps75 5, DYRK1A inh 5 and ALR inh 95*.
Screening COc1ccc(NC(=O)c2noc3c2CCC3)cc1 returned CAL PDZ FP-2 -5, Rtt109 Vps75 0, DYRK1A inh 4 and ALR inh 45.
Screening CCOC(=O)C1CCN(C(=O)CSCc2nc(-c3ccc(OCC)cc3)oc2C)CC1 returned CAL PDZ FP-1 0, CAL PDZ FP-2 0, Rtt109 Vps75 -2, DYRK1A inh -12 and ALR inh 99*.
